We go through 2 molecules from ChEMBL document CHEMBL4725346, “Syntheses and Evaluation of New Bisacridine Derivatives for Dual Binding of G-Quadruplex and i-Motif in Regulating Oncogene c-myc Expression” (J Med Chem, 2020).

Calls of active or inactive are those of the source. The calls are words filed in the database; no cut-off is given here.

The target in data set [1] is dsDNA. In words: Binding affinity to 5'-biotin labeled duplex DNA (unknown origin) by surface plasmon resonance method. In kind it is nucleic-acid assay. The gist of the method: (§1)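 SPR: 5'-biotin DNA diluted to 1 μM and captured (1000 RU) on a sensor chip, with a blank cell as reference. Running buffers: Py33 in 20 mM MES pH 5.8, 100 mM KCl, 0.05% Tween-20; Pu27 and duplex in 50 mM Tris-HCl pH 7.4, 100 mM KCl. Six ligand concentrations serially diluted from DMSO stock. Association 260 s, dissociation 300 s at 25 °C; NaOH regeneration; blank sensorgrams subtracted.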
In general terms: Surface plasmon resonance follows binding to a sensor surface in real time, without labels.

Data set [2] deals with HCT-116. In words: Antiproliferative activity against human HCT-116 cells after 48 hrs by MTT assay. Conditions: HCT-116, 48 h. It counts as functional, cell-based. An outline of the steps:
(§2)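 Cells seeded at 5.0×10^3 per well, pre-incubated 12 h at 37 °C, 5% CO2, then exposed to compounds for 48 h; DMSO-only control. MTT (2.5 mg/mL) added for 4 h, formazan dissolved in DMSO, absorbance at 570 nm. Each dose tested in triplicate; IC50 from percentage survival relative to negative control.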
In general terms: Tetrazolium dyes change colour on reduction, which living cells bring about.

For data set [3], the system named is SiHa. In words: Antiproliferative activity against human SiHa cells after 48 hrs by MTT assay. It counts as functional, cell-based. An outline of the steps: as §2
In data set [4] the test system is ssDNA. Kind of data set: Binding affinity to 5'-biotin labeled single-stranded DNA Py33 (unknown origin) at <=50 uM by surface plasmon resonance method. It counts as nucleic-acid assay.
Data set [5] is described as follows: Stabilization of 5'-FAM/3'-TAMRA labeled hairpin DNA F10T (unknown origin) assessed as change in melting temperature at 1 uM by FRET assay (reference value: 59.1 degreeC).
Data set [6] is described as follows: Binding affinity to 5'-biotin labeled c-myc promoter i-motif DNA Py33 (unknown origin) by surface plasmon resonance method. An outline of the steps: as §1
Data set [7] deals with A549. Kind of data set: Antiproliferative activity against human A549 cells after 48 hrs by MTT assay. It counts as functional, cell-based. Conditions: A549, 48 h. An outline of the steps: as §2
Data set [8] relates to U2OS. Kind of data set: Antiproliferative activity against human U2OS cells after 48 hrs by MTT assay. It counts as functional, cell-based. The gist of the method: as §2
The test system of data set [9] is A-375. In words: Antiproliferative activity against human A-375 cells after 48 hrs by MTT assay. In kind it is functional, cell-based. The settings on record: A-375, 48 h. The gist of the method:
as §2

Data set [10] relates to HeLa. Kind of data set: Antiproliferative activity against human Hela cells after 48 hrs by MTT assay. In kind it is functional, cell-based. The gist of the method:
as §2

Data set [11] deals with Huh-7. In words: Antiproliferative activity against human Huh-7 cells after 48 hrs by MTT assay. In kind it is functional, cell-based. Conditions: Huh-7, 48 h. The gist of the method:
as §2

For data set [12], the target named is Quadruplex DNA. Kind of data set: Binding affinity to 5'-biotin labeled c-myc promoter G-quadruplex DNA Pu27 (unknown origin) by surface plasmon resonance method. It counts as nucleic-acid assay. An outline of the steps:
as §1

Data set [13] can be described thus: Stabilization of 5'-FAM/3'-TAMRA labeled c-myc promoter i-motif DNA FPy33T (unknown origin) assessed as change in melting temperature at 1 uM by FRET assay (reference value: 53.2 degreeC). The gist of the method:
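FRET melting of dual FAM/TAMRA-labelled FPy33T annealed in 1× BPES (30 mM potassium phosphate, 1 mM EDTA, 100 mM KCl), pH 5.5. Final 0.2 µM DNA with or without ligand. Excitation 470 nm, emission 530 nm, read every 1 °C over 37–99 °C. ΔTm taken against DNA alone.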

Data set [14] relates to Quadruplex DNA. In words: Stabilization of 5'-FAM/3'-TAMRA labeled c-myc promoter G-quadruplex DNA FPu22T (unknown origin) assessed as change in melting temperature at 1 uM by FRET assay (reference value: 66.5 degreeC). It counts as nucleic-acid assay. The gist of the method: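 FRET melting of dual FAM/TAMRA-labelled FPu22T annealed in 10 mM Tris-HCl pH 7.4 with KCl. Final 0.2 µM DNA with or without ligand. Excitation 470 nm, emission 530 nm, read every 1 °C over 37–99 °C on a real-time PCR cycler. ΔTm = Tm(DNA+ligand) − Tm(DNA).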

The subject of data set [15] is Quadruplex DNA. Kind of data set: Stabilization of c-myc promoter G-quadruplex DNA Pu27 (unknown origin) assessed as effect on melting temperature at 5 uM by CD spectroscopy. In kind it is nucleic-acid assay. An outline of the steps: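 CD melting: Pu27 diluted to 1 µM in 10 mM Tris-HCl, 5 mM KCl, pH 7.4, with or without ligand. Annealed at 95 °C for 5 min, slowly cooled, then heated at 1 °C/min while monitoring 260 nm. Tm obtained by curve fitting.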

Data set [16] in a line: Drug uptake in human SiHa cells. In kind it is ADME, cell-based.
Data set [17] relates to Quadruplex DNA. In words: Stabilization of c-myc promoter G-quadruplex DNA Pu27 (unknown origin) in pH 7.4 Tris-HCl buffer by CD spectroscopy. In kind it is nucleic-acid assay. The gist of the method: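 Pu27 at 1 µM in 10 mM Tris-HCl pH 7.4, with or without ligand. Annealed at 95 °C for 5 min, cooled to room temperature, stored at 4 °C overnight. CD spectra taken in a 4 mm cuvette over 230–350 nm, three scans averaged, smoothed and buffer-baseline corrected.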

Data set [18] relates to Quadruplex DNA. Kind of data set: Binding affinity to c-myc promoter G-quadruplex/i-motif in human SiHa cells assessed as reduction in c-myc expression incubated for 24 hrs by Western blot analysis. It counts as cell-based. The gist of the method:
(§3)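 SiHa cells treated 24 h at 0, 0.625, 1.25 and 2.5 μM, then lysed in buffer with 1 mM PMSF. Protein measured by BCA, equal loads run on 8% gel and blotted to PVDF. Probed with anti-c-MYC and anti-β-actin (loading control), HRP anti-rabbit secondary, chemiluminescence read-out.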

For data set [19], the system named is Quadruplex DNA. In words: Binding affinity to c-myc promoter G-quadruplex/i-motif in human SiHa cells assessed as reduction in c-myc mRNA level incubated for 24 hrs by qRT-PCR analysis. The settings on record: dose microM 0.625-2.5, time 24.0 hrs. In kind it is cell-based. The gist of the method: (§4)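 SiHa cells at 0, 0.625, 1.25 and 2.5 μM for 24 h; DMSO control. Total RNA extracted with TRIzol. 1.5 μg RNA reverse-transcribed with oligo dT18 and M-MLV (42 °C 60 min). PCR of 30 cycles (95/58/72 °C), products run on 1.2% agarose. β-actin as internal control; three repeats.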

The subject of data set [20] is Quadruplex DNA. In words: Binding affinity to c-myc promoter G-quadruplex/i-motif in human SiHa cells assessed as reduction in c-myc mRNA level at 5 uM incubated for 24 hrs by qRT-PCR analysis. In kind it is cell-based. Also noted: scale not given: the % may be the effect or the level left. Background: Real-time PCR tracks product formation cycle by cycle.
The subject of data set [21] is Quadruplex DNA. In words: Binding affinity to c-myc wild-type promoter G-quadruplex/i-motif (unknown origin) expressed in human SiHa cells assessed as reduction in c-myc transcription by measuring decrease in ratio of renilla/firefly luciferase activity at 1/3 IC50 after 48 hrs by dual-luciferase reporter assay. In kind it is cell-based. An outline of the steps:
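SiHa cells transfected with 200 ng psiCHECK2 plasmid carrying wild-type, mutant or deleted c-myc promoter. Compounds added 8 h after transfection, then incubated 48 h at 37 °C. Cells washed with ice-cold PBS; Renilla/firefly activity ratio read by dual-luciferase assay.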

The nature of data set [22]: Stabilization of c-myc promoter i-motif DNA Py33 (unknown origin) assessed as effect on melting temperature at 5 uM by CD spectroscopy. An outline of the steps: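 CD melting: Py33 at 1 µM in 1× BPES pH 6.4, with or without ligand. Annealed at 95 °C for 5 min, slowly cooled, then heated at 1 °C/min while monitoring 260 nm. Tm obtained by curve fitting.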
Data set [23] relates to Quadruplex DNA. In words: Binding affinity to c-myc promoter G-quadruplex/i-motif in human SiHa cells assessed as reduction in c-myc mRNA level at 2.5 uM incubated for 24 hrs by qRT-PCR analysis. It counts as cell-based. Also noted: scale not given: the % may be the effect or the level left. The gist of the method: as §4
Data set [24] relates to Quadruplex DNA. Kind of data set: Binding affinity to c-myc promoter G-quadruplex/i-motif in human SiHa cells assessed as reduction in c-myc expression at 2.5 uM incubated for 24 hrs by Western blot analysis. It counts as cell-based. Also noted: scale not given: the % may be the effect or the level left. An outline of the steps: as §3
The test system of data set [25] is Quadruplex DNA. Kind of data set: Binding affinity to c-myc promoter G-quadruplex/i-motif in human SiHa cells assessed as reduction in c-myc mRNA level at 1.25 uM incubated for 24 hrs by qRT-PCR analysis. Also noted: scale not given: the % may be the effect or the level left. It counts as cell-based. An outline of the steps:
as §4

For data set [26], the system named is Quadruplex DNA. In words: Binding affinity to c-myc promoter G-quadruplex/i-motif in human SiHa cells assessed as reduction in c-myc expression at 1.25 uM incubated for 24 hrs by Western blot analysis. It counts as cell-based. On the set-up: scale not given: the % may be the effect or the level left. The gist of the method: as §3
Data set [27] relates to Quadruplex DNA. Kind of data set: Binding affinity to c-myc promoter G-quadruplex/i-motif in human SiHa cells assessed as reduction in c-myc expression at 5 uM incubated for 24 hrs by Western blot analysis. It counts as cell-based. On the set-up: scale not given: the % may be the effect or the level left.

Turning to `c1ccc2c(NCCNCCNc3c4ccccc4nc4ccccc34)c3ccccc3nc2c1`, the figures for the Kd in data set [1], in data set [6] and in [12] were 6.5 µM, 12.3 µM and 4.7 µM, respectively. Moreover, the IC50 (commonly the concentration that gives 50% inhibition) in data set [2] worked out at 11.1 µM; in data set [3], 12 µM; in [7] it was 9.79 µM; in data set [8], 5.48 µM; in [9], 6.85 µM; in data set [10] it was 13.8 µM. Besides, the IC50 in data set [11] came out at 20 µM. Besides, the outcome in data set [4] was inactive. Further, the values for the ΔTm in data set [5], in data set [13] and in [14] were 2.5 °C, 0.7 °C and 15.2 °C, respectively.

As for `Cc1ccc2nc3ccc(C)cc3c(NCCOCCOCCNc3c4cc(C)ccc4nc4ccc(C)cc34)c2c1`, the outcome in data set [15], in data set [17] and in data set [21] was Active. Moreover, the Kd (usually the concentration at which binding is half-saturated) in data set [1] was found to be 22.1 µM; in data set [6], 26.2 µM; in [12] it was 3.6 µM. In addition, the IC50 turned out to be 2.12 µM in data set [2]; 0.56 µM in [3]; 2.26 µM in data set [7]; 1.23 µM in [8]; 1.75 µM in data set [9]; 1.36 µM in [10]. The molecule also had an IC50 in data set [11] of 1.95 µM. Besides, the Drug uptake entry in [16] is given as “Active”. In addition, the Activity result in [18] was “Dose-dependent effect”; in data set [19], “Dose-dependent effect”; in data set [20] it was 79.8%; in data set [23], 55.8%; in data set [24] it was 42.2%; in [25], 32.6%. The values for the Activity in data set [26] and in data set [27] were 25.3% and 62.3%, respectively. Moreover, the figures for the ΔTm in data set [5], in [13] and in data set [14] were 2.3 °C, 1 °C and 13.5 °C, respectively. Also, the outcome in data set [22] was inactive.
